Source: PubChem
In the library only some 3.2% were active in any assay of this set; here they are far more common.
Cneo AK release: causes C. neoformans cell lysis; adenylate kinase release luminescence, 4 h; normalised: neutral wells 0, clomiphene wells 100; lysis activity, % at 15 µM; 0.2% of 360,000 active;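 active means mean lysis activity across replicates of at least 80%, whatever share of replicates individually reach that level; inactive means mean lysis activity below 80%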
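Test system: log-phase Cryptococcus neoformans yeast cells; Quantity: yeast cell density of 5 × 10^6 cells/mL; Buffer or medium: YPD; Doses: single compound concentration per well; Timing: 4 h at 37 °C static, read 1 h later; Measured by: AK luminescence; Read-out basis: lysis from increased AK signal; Control set: Clomiphene as positive control.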
S100A4 MyoIIA: blocks human S100A4 binding to myosin IIA peptide. S100A4/TAMRA-MyoIIA peptide fluorescence polarization. 0.14% of 360,000 active. AID 652163. inhibition, % at 10.7 µM. P26447;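 active means mean inhibition of at least 70% across replicates, with every replicate also reaching that level; inconclusive means mean inhibition reaches 70% but some replicates fall short; inactive means mean inhibition below 70%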
Target sequence (P26447 whole entry, looked up): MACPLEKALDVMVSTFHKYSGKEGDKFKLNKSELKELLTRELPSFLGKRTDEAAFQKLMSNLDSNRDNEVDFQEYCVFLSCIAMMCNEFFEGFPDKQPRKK
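Material: human S100A4 monomer with TAMRA-labelled myosin IIA peptide; buffer or medium: HEPES pH 7.2 with CaCl2, KCl, NaCl, DTT, Triton; compound dosing: one concentration per compound; schedule: 5 min incubation before reading; benchmarks: neutral control DMSO, positive control TFP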
rRNA inh HTS: inhibits bacterial ribosomal RNA function over humanized ribosomes. E. coli WT GFP vs humanized-ribosome RFP mutants, fluorescence, 24 h; stronger effect = lower value; DMSO median 0, no signal -100. GFP signal change (wild-type ribosome), % (no concentration beside the values). 1.6% of 350,000 active;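 active means significant combined selectivity score with lowered wild-type GFP, culture density cut under 30%, mutant RFP and density less affected; inactive means any of these conditions unmet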
DENV2 CPE rescue: protects cells from dengue virus 2 cytopathic effect | DENV2-infected cells, cytopathic effect rescue, plate reader | CPE inhibition, % at 9.99 µM | 1.7% of 350,000 active; in the data active means CPE inhibition above about 20%, passing the limit was not always enough; inconclusive means no clear call, values can overlap the other calls; tested in BHK-21 cells;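 further: 0% = median of neutral control wells and 100% = median of positive control wells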
MLL AF4-AF9 inh: inhibitors of human MLL-AF4/AF9 interaction; AID 651704; 0.47% of 350,000 active; AlphaScreen, biotin-AF4 peptide binding to FLAG-AF9; inhibition, % at 10 µM; P42568;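 active means every replicate reaching a set inhibition limit, whatever the replicate mean, cut at about 25% in these data; inconclusive means mean inhibition reaches that limit but some replicates miss it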;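 further: 0% = plate neutral control median and 100% = total signal loss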
Target sequence (P42568 whole entry, looked up): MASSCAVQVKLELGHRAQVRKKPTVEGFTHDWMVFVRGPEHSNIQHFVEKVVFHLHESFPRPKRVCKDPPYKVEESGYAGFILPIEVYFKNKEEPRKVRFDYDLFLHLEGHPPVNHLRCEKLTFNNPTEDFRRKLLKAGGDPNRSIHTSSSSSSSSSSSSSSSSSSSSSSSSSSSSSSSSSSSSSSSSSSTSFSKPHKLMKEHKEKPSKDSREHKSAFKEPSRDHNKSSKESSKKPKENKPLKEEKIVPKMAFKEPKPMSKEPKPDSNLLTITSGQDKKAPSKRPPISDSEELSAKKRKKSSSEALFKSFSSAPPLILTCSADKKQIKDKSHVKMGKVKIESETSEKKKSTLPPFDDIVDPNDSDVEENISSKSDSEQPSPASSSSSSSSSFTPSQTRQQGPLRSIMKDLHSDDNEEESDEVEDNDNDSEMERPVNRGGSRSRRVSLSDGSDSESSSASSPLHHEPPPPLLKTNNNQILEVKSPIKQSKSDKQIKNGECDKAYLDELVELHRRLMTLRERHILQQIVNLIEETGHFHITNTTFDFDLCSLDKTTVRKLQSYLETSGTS
PfHsp90 yeast 2: growth inhibition of yeast expressing Plasmodium Hsp90; 0.32% of 310,000 active; AID 504621; S. cerevisiae expressing PfHsp90, BacTiter-Glo ATP, 48 h; yeast lacking PDR1 and PDR3 efflux regulators; inhibition, % at 9.4 µM;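 active means every replicate shows inhibition above about 80%, whatever the replicate mean, limit read from the data; inconclusive means mean inhibition reaches the set limit but some replicate falls short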;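 further: 0% = DMSO neutral controls and 100% = 20 µM radicicol positive controls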
Active calls of the source: *; u = inconclusive; x = no result shown; + = active, no number.

SMILES | Cneo AK release | S100A4 MyoIIA | rRNA inh HTS | DENV2 CPE rescue | MLL AF4-AF9 inh | PfHsp90 yeast 2
CCCNC(=O)N(C)C[C@H]1Oc2ncc(-c3ccc(F)cc3)cc2C(=O)N([C@@H](C)CO)C[C@@H]1C | -6 | 4 | 2 | -5 | -3 | x
COc1ccccc1-c1cnc2c(c1)C(=O)N([C@@H](C)CO)C[C@H](C)[C@@H](CN(C)C)O2 | -1 | 12 | 0 | 8 | -4 | x
C[C@H]1CN([C@@H](C)CO)C(=O)Cc2cc(NC(=O)CCCCCC(=O)Nc3ccccc3N)ccc2O[C@@H]1CN(C)S(=O)(=O)c1ccccc1 | 13 | 21 | 1 | 79* | -1 | x
COCCN(C[C@H]1[C@H](c2ccccc2)[C@H](CO)N1C(C)=O)C(=O)c1ccncc1 | 3 | 5 | 1 | 25* | -2 | x
C[C@@H]1CN([C@@H](C)CO)C(=O)c2cccc(NS(C)(=O)=O)c2O[C@@H]1CN(C)C(=O)Nc1ccc2c(c1)OCO2 | 88* | -5 | 1 | -17 | 1 | x
CCCN(C)C[C@@H]1Oc2cc(C#Cc3cccc(OC)c3)ccc2S(=O)(=O)N([C@@H](C)CO)C[C@@H]1C | -1 | 6 | -6 | x | 7 | x
Cc1ccc(O)c(-c2cc(-c3cccc(Br)c3)n[nH]2)c1 | 3 | 3 | -51 | 5 | 0 | 105*
C[C@H]1CN([C@@H](C)CO)C(=O)c2cc(NC(=O)Cc3ccccc3)ccc2O[C@H]1CN(C)Cc1ccc(Cl)c(Cl)c1 | 59 | 0 | 3 | -7 | -4 | x
CCS(=O)(=O)N[C@H]1C=C[C@H](CC(=O)Nc2ccccc2)O[C@H]1CO | x | -5 | -2 | 14 | -3 | x
C[C@@H]1CCCCO[C@@H](CN(C)Cc2ccc(Cl)c(Cl)c2)[C@@H](C)CN([C@@H](C)CO)C(=O)c2cc(NS(=O)(=O)c3cn(C)cn3)ccc2O1 | 3 | 13 | -2 | 0 | 5 | x
CCc1noc(C)c1C(=O)NNC(=O)c1ccccc1 | 1 | -2 | 3 | -5 | -3 | 6
C[C@@H]1CC[C@]2(O[C@H](CCO)C[C@H](O)[C@H]2O)O1 | -1 | 0 | 12 | 39* | 1 | x
NC(=O)N/N=C/c1cn(-c2ccccc2)nc1-c1ccccc1 | x | -7 | -18* | -3 | 5 | x
CCc1ccc(NC(=O)COC(=O)CCCC2=NS(=O)(=O)c3ccccc3N2)cc1 | -2 | -4 | -17* | 10 | -1 | -29
O=C(CC(F)(F)F)N1C[C@@H]2[C@H](c3ccccc31)[C@@H](CO)N2C(=O)c1cccnc1 | -1 | -20 | 2 | 23* | -2 | x
CC1(C(=O)NCC2CC2)C=CC2(CCCCC2)N1C(=O)c1ccccc1 (configuration not stated) | -1 | -2 | 6 | x | x | -18
C[C@H]1CN([C@@H](C)CO)S(=O)(=O)c2ccc(-c3ccccc3F)cc2O[C@H]1CN(C)Cc1ccncc1 | -4 | -8 | -46 | 21* | 7 | x
NNC(=O)c1ccc(COc2ccc3c(c2)CCC3)cc1 | x | 2 | -26* | 6 | 12 | 6
C[C@@H]1CN([C@@H](C)CO)S(=O)(=O)c2ccc(-c3ccc(C(=O)N(C)C)cc3)cc2O[C@@H]1CN(C)C(=O)C1CCCCC1 | -2 | 2 | -5 | -6 | 30* | x
Cc1ccc(-n2cc(CNCCCn3ccnc3C)c(-c3ccc(F)cc3)n2)cc1 | 9 | -7 | -54 | 0 | 26* | x
CNC[C@@H]1OCCCC[C@@H](C)Oc2ccc(NC(=O)NC(C)C)cc2C(=O)N([C@@H](C)CO)C[C@H]1C | 88* | -10 | 6 | 0 | -3 | x
COc1ccc2c3c(n(C)c2c1)[C@@H](CO)N(C(=O)c1cccc(F)c1)CC31CN(C(=O)c2cccc(F)c2)C1 | x | -4 | -4 | 34* | 5 | x
C=CCOc1cccc(C(=O)N2CCCC(Nc3ccc(F)cc3)C2)c1 (configuration not stated) | 0 | -1 | -26* | u | 3 | 7
O=C1c2ccccc2CCc2ccccc21 | 0 | 3 | -5 | 6 | -1 | x
Cc1cc(OC(C(=O)O)c2ccccc2)c2c(C)c(Cc3ccccc3)c(=O)oc2c1 (configuration not stated) | -1 | -5 | -24* | -1 | 1 | 3
SMILES | Cneo AK release | S100A4 MyoIIA | rRNA inh HTS | DENV2 CPE rescue | MLL AF4-AF9 inh | PfHsp90 yeast 2
C[C@@H]1CN([C@@H](C)CO)C(=O)c2cccc(NS(=O)(=O)c3ccc(Cl)cc3)c2O[C@@H]1CN(C)Cc1ccncc1 | -1 | -10 | -3 | u | -1 | x
CC(C)[C@@H]1C(=O)N[C@@H](c2ccccc2)CC=CC[C@@H](C)Oc2ccccc2C(=O)N1C (mixture of isomers) | x | x | -4 | x | x | x
CO[C@H]1CN(C)C(=O)c2ccc(NC(C)=O)cc2OC[C@H](C)N(Cc2ccc(F)cc2)C[C@@H]1C | 44 | 9 | -6 | x | 0 | x
CNC[C@H]1Oc2cc(-c3ccccc3F)ccc2S(=O)(=O)N([C@@H](C)CO)C[C@@H]1C | -4 | -10 | -3 | u | -6 | x
CN(C)C(=O)c1ccc(-c2ccc([C@H]3[C@@H](CO)N4CCCCN(CCC(F)(F)F)C[C@@H]34)cc2)cc1 | 2 | 21 | 1 | 15 | 1 | x
C[C@@H]1CN([C@H](C)CO)C(=O)c2cccc(NC(=O)CCCCCC(=O)Nc3ccccc3N)c2O[C@@H]1CN(C)C(=O)Nc1ccc(C(F)(F)F)cc1 | x | -4 | -5 | -2 | 0 | x
CSc1nc(C)c(Cc2c(F)cccc2Cl)c(=O)[nH]1 | 1 | 4 | 20 | 3 | 0 | 33
O=C(Cc1cccc(NC(=O)C2CCCN(C(=O)C3CCCC3)C2)c1)Nc1ccc(C(=O)N2CCOCC2)cc1 (configuration not stated) | -1 | 5 | 5 | 27* | -8 | -6
COC(=O)C[C@H]1CC[C@H]2[C@H](COc3ccc(NS(=O)(=O)c4ccc(F)cc4)cc3C(=O)N2C)O1 | -2 | -18 | -1 | -3 | -1 | x
COc1ccc(CN(C)C[C@@H]2Oc3ccc(NC(=O)C4CCCCC4)cc3C(=O)N([C@H](C)CO)C[C@H]2C)cc1 | 2 | 2 | 2 | 10 | 0 | x
O=C(O)c1ccc(N/N=C/c2cn(Cc3ccc(F)cc3)c3ccccc23)cc1 | 0 | -2 | -34* | 0 | 2 | -8
C[C@H]1CCCCO[C@H](CN(C)C(=O)CCCN(C)C)[C@@H](C)CN([C@@H](C)CO)C(=O)c2cc(NC(=O)C3CCCCC3)ccc2O1 | 5 | -5 | 3 | -3 | 0 | x
COc1cc2c3nnc(-c4ccc(F)cc4)c-3cn(Cc3ccc(C)cc3)c2cc1OC | -1 | + | 10 | 7 | 2 | -5
O=C(C[C@H]1C[C@H]2c3cc(NC(=O)C4CCOCC4)ccc3O[C@H]2[C@@H](CO)O1)NCc1ccc(Oc2ccccc2)cc1 | -4 | 10 | -6 | -1 | -5 | x
C[C@H]1CN([C@@H](C)CO)C(=O)Cc2cc(NC(=O)Nc3ccc4c(c3)OCO4)ccc2O[C@H]1CN(C)S(C)(=O)=O | -2 | 9 | -1 | 10 | 1 | x
Cc1noc(C)c1NC(=O)N(C)C[C@@H]1Oc2cc(C#CCC(C)C)ccc2S(=O)(=O)N([C@@H](C)CO)C[C@@H]1C | 1 | -1 | 2 | -1 | 28* | x
C[C@@H]1CN([C@H](C)CO)C(=O)Cc2cc(NC(=O)Nc3cccc4ccccc34)ccc2O[C@H]1CN(C)Cc1ccc(C(F)(F)F)cc1 | 0 | 1 | 2 | -8 | 0 | x
